# Screens deposited in PubChem BioAssay by several laboratories.
# In the library only some 1.8% were active in any assay of this set; here they are far more common.
# Tb MetRS inh – blocks T. brucei methionyl-tRNA synthetase activity; purified T. brucei MetRS, ATP depletion, Kinase-Glo luminescence; inhibition, % at 11.9 µM; 360,000 tested, 0.4% active;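 active = inhibition above a per-plate cutoff of the control wells' mean inhibition plus 3 SD, cut at about 5.5% in these data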;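 note: 0% = DMSO wells median and 100% = median of wells with control inhibitor compound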
#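 Dosing: 11.9 µM compound single dose, 0.9% DMSO; Assay system: purified T. brucei MetRS enzyme; Measured by: Kinase-Glo luciferase luminescence reporting remaining unconsumed ATP; Schedule: 15 min plus 2 h at 25 °C.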
# A3G deaminase – inhibitors of human APOBEC3G DNA deaminase. inhibition, % at 20 µM. 330,000 tested, 0.28% active. recombinant A3G, ssDNA deamination FAM/TAMRA fluorescence;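 active = inhibition of at least 40% at 20 µM, with no more than 30% in the related APOBEC3A deaminase screen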;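 note: plate controls were DMSO wells with A3G for no effect and wells lacking A3G enzyme for full effect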
# APOBEC3A inh – inhibitors of human APOBEC3A DNA deaminase | AID 493011 | 330,000 tested, 0.41% active | recombinant A3A, FAM/TAMRA ssDNA deamination fluorescence | P31941 | inhibition, % at 20 µM;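 active = at least 40% inhibition at 20 µM here, with at most 30% in a related deaminase screen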;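 note: plate controls were A3A with DMSO for no effect and wells lacking A3A enzyme for full effect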
# Target sequence (P31941 whole entry, looked up): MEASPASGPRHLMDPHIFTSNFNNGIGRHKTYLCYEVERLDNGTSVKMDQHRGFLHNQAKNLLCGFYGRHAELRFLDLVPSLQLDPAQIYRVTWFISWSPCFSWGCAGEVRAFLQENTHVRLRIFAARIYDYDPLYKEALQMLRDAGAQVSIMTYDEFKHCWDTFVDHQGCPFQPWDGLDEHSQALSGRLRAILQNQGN
# p-CIP stab down – p/CIP protein destabilization | F442A p/CIP-EGFP cells, EGFP fluorescence, 16 h | Q05BA5 | decrease of EGFP signal, % at 10 µM | 290,000 tested, 0.01% active;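 active = EGFP signal decrease of at least 30% at 10 µM or well 3 SD below plate mean, unless failing retest; inactive = the rest, including hits failing retest or dose response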
# PHOSPHO1 inh – inhibitors of human PHOSPHO1 phosphatase; Q8TCT1; AID 1565; 290,000 tested, 1.1% active; inhibition, % at 13.3 µM; recombinant PHOSPHO1, absorbance phosphatase assay; in the data active = inhibition above about 60%
# Target sequence (Q8TCT1 whole entry, looked up): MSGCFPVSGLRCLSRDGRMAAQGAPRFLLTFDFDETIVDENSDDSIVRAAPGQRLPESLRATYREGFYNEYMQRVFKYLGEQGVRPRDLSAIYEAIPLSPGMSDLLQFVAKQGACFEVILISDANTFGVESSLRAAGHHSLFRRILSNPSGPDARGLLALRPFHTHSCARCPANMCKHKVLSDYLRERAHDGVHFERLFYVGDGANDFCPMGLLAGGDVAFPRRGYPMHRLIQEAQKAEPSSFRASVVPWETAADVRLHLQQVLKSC
# A3A conf – confirmation of human APOBEC3A DNA deaminase inhibitors; shares compounds with APOBEC3A inh; recombinant A3A, ssDNA deaminase UDG fluorescence assay; inhibition, % at 20 µM; 1,400 tested, 63% active;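 active = inhibition reaching a set limit, 80% of the first screen's cutoff, at 20 µM in any replicate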;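 note: plate controls were DMSO wells with A3A for no effect and wells lacking A3A enzyme for full effect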
# UDG ctr A3A – counter-screen for APOBEC3A inhibitors: UDG; shares compounds with APOBEC3A inh; UDG counterscreen, FAM/TAMRA uracil oligo fluorescence; inhibition, % at 20 µM; 1,000 tested, under 10 active; AID 504714; call rule not given here
# Numbers without * were called inactive; / = no result given.
SMILES,Tb MetRS inh,A3G deaminase,APOBEC3A inh,p-CIP stab down,PHOSPHO1 inh,A3A conf,others
O=C1CCCC(O)=C1Sc1ccccc1C(=O)O,0,6,55*,-7,22,57*,UDG ctr A3A=-6
O=C(COc1ccc(S(=O)(=O)NC2CCCCC2)cc1)NC1CC1,0,-1,-4,-16,28,/,
Cc1ccc(CNC(=O)CCNC(=O)c2ccc([N+](=O)[O-])cc2)cc1,0,12,46*,/,/,41*,UDG ctr A3A=1
O=C1ON=C(c2ccccc2[N+](=O)[O-])/C1=C/c1cccc([N+](=O)[O-])c1O,0,17,57*,/,/,83*,UDG ctr A3A=-1
COc1ccc(-c2cc(C(=O)N3CCN(c4ncccn4)CC3)c3ccccc3n2)cc1OC,0,-1,27,/,/,/,
CS/C(N)=N/N=C/c1c(O)ccc2ccccc12,0,23,58*,7,68*,27,
CC(=O)OC1CC(c2cc(C(C)(C)C)c(O)c(C(C)(C)C)c2)=NO1 (stereo not given),2,-3,2,-2,15,/,
CCCOc1c(Br)cc(C(=O)OCC(=O)NC(=O)c2cccn2C)cc1OC,0,-4,-3,/,/,/,
NC(Cc1ccccc1)C(=O)N1CCCCC1 (stereo not given),0,-6,-1,-2,48,/,
Cc1[nH]nc2c1C(c1ccsc1)C1=C(CC(C)(C)CC1=O)N2 (stereo not given),-1,1,-2,-13,20,/,
O=C(NC1CCS(=O)(=O)C1)c1cccs1 (stereo not given),-1,2,-3,-4,32,/,
COCOCCn1cc(CN2CCS(=O)(=O)N(Cc3ccc(-c4ccc(Cl)cc4)cc3)C(CC(C)C)C2=O)nn1 (stereo not given),-1,/,/,/,/,/,
COc1ccc(CC(=O)NCc2nnc(SCC(=O)Nc3ccc(OC)cc3)n2C)cc1,0,-1,0,-7,66*,/,
OC(c1ccc(Cl)c(F)c1)c1ncc(-c2ccc(Oc3ccccc3)cc2)[nH]1 (stereo not given),0,/,/,/,/,/,
O=C(Cc1cccc(NC(=O)C2CCCN(C(=O)C3CCCC3)C2)c1)Nc1cccc(C(=O)N2CCCCC2)c1 (stereo not given),0,/,/,/,/,/,
Cc1cc(C)c(Nc2n[nH]c(=S)s2)cc1C,0,/,/,/,/,/,
Cc1nc2cc3ccccc3cc2s1,0,/,/,/,/,/,
Cc1ccc(S(=O)(=O)N2CCC(C(=O)Nc3ccc(N4CCOCC4)cc3)CC2)cc1C,0,4,43*,/,/,11,
Cc1nnc(SCC(=O)N2CCN(S(=O)(=O)c3ccccc3)CC2)[nH]c1=O,0,-6,0,1,-14,/,
Cc1occc1-c1nnc(SCC(=O)c2ccc(F)cc2)n1Cc1ccco1,-1,-3,2,-12,-10,/,
CCN1C(=NCC2CC2)N[C@@H](c2ccccc2)C(C(=O)OC)=C1C,0,12,46*,/,/,80*,UDG ctr A3A=4
CCCN(CC(=O)Nc1cc(Cl)ccc1Cl)C(=O)/C=C/c1cc(OC)ccc1OC,0,-1,-1,/,/,/,
CC(C)(C)OC(=O)N1CCC2(CC1)Oc1ccc(F)cc1C(=O)C21CC(c2ccc(Cl)cc2)=NO1 (stereo not given),/,-7,-2,/,/,/,
CCCCCCn1c(=O)n2n(c1=O)[C@@H]1CN(S(=O)(=O)c3ccc(C)cc3)C[C@]1(O)[C@@H](OC(=O)NCc1ccc(OC)c(OC)c1)C2,-2,/,/,/,/,/,
O=C1CCCC/C1=C\Nc1ccc(Cl)cn1,0,2,42*,-22,41,3,
SMILES,Tb MetRS inh,A3G deaminase,APOBEC3A inh,p-CIP stab down,PHOSPHO1 inh,A3A conf,others
COC(=O)C1=C(C)N(Cc2ccccc2)C(=NCC(C)C)N[C@H]1c1cccc(C(F)(F)F)c1,0,16,48*,/,/,75*,UDG ctr A3A=3
COc1ccc(NC(=O)Cn2nnc(-c3ccccc3)c2COc2ccc3ccccc3c2)cn1,0,/,/,/,/,/,
CC(C)(C)c1ccc(OCCCn2ccnc2)cc1,-1,0,-2,0,-1,/,
COc1ccc(C(=O)CSc2nnc(COc3ccc(C#N)cc3)n2-c2ccccc2)cc1,0,-1,-2,-11,35,/,
Cc1ccc(N2CC(C(=O)Nc3cccc(C(=O)NC4CC4)c3)CC2=O)cc1 (stereo not given),0,7,41*,/,/,23,
COc1cccc(/C=N/n2c(C3CCCCC3)n[nH]c2=S)c1O,-2,13,-4,40,10,/,
Cc1cccc(C(=O)Nc2nnc(SCC(=O)Nc3ccc4c(c3)oc3ccccc34)s2)c1,0,14,81*,7,5,84*,UDG ctr A3A=-2
CSc1ccc(CNc2ccccn2)cc1,1,9,48*,-1,76*,3,
Cc1cccc(N2CCN(C(=O)CCS(=O)(=O)c3ccc(Br)cc3)CC2C)c1 (stereo not given),1,18,45*,-4,-12,29,
COc1cc(C(=O)N=c2sccn2C)c([N+](=O)[O-])cc1OC,0,10,53*,-14,-1,6,
CCOC(=O)c1ccc(NS(=O)(=O)c2cn(C)cn2)cc1,-1,-4,-2,4,20,/,
COC(=O)[C@]1(C)N[C@H](CN(C)C(=O)C2CCCCC2)[C@@H]2C(=O)N(Cc3ccccc3)C(=O)[C@@H]21,-1,-4,-2,/,/,/,
C(=N\Nc1nc2ccccc2[nH]1)/c1ccccc1,3,-8,-1,-3,-1,/,
CCC1Sc2ccc(S(=O)(=O)CCC(=O)N3CCc4ccccc43)cc2NC1=O (stereo not given),-1,-4,66*,0,49,17,UDG ctr A3A=7
CC[n+]1c(/C=C/c2ccc(OC)c(OC)c2)ccc2ccccc21,0,-14,79*,-22,14,93*,UDG ctr A3A=0
Cc1cc(C(=O)O)ccc1-c1ccc(/C=C2\NC(=O)N(Cc3ccc(F)cc3)C2=O)o1,0,26,58*,0,-21,44*,UDG ctr A3A=0
CCSCCNC(=O)c1cc(-n2cnnc2)ccc1Cl,0,25,60*,-16,-25,60*,UDG ctr A3A=2
O=C1C=C(Nc2ccccc2)C(=O)c2ccccc21,0,-8,65*,7,7,-1,UDG ctr A3A=3
CCN(CC)C(=O)Cn1cc(SCC(=O)NC)c2ccccc21,0,11,83*,10,-5,1,
O=C(NCc1ccc(F)cc1)C1CCCN1C(=O)Nc1ccccc1 (stereo not given),-1,2,-1,-12,36,/,
Oc1c(C=C2N=c3ccccc3=N2)sc(=S)n1-c1ccccc1,0,-7,-6,-7,-3,/,
NS(=O)(=O)c1ccc(NC(=S)NCc2ccccc2)cc1,0,1,-2,-2,-9,/,
COC(=O)[C@]1(CC(C)C)N[C@H](c2ccc(-c3cccc(Cl)c3)cc2)[C@@H]2C(=O)N(C)C(=O)[C@@H]21,0,4,1,/,/,/,
CN(C(=O)/C=C/c1ccco1)c1ccccc1C(=O)O,0,10,44*,8,2,22*,UDG ctr A3A=-2
C=CCNC(=O)Cn1nc(-c2ccccc2)ccc1=O,-1,8,61*,-7,46,2,
